Laboratory results from ChEMBL document CHEMBL1152399, “Synthesis and fungicidal activity of 3,5-dichloropyrazin-2(1H)-one derivatives” (2009).
≈ marks a conversion by molar mass, not a printed value.

How the values were obtained:
Type in all cases: functional
Candida albicans [1] = assay: Antifungal activity against Candida albicans CAI4
Procedure, shortened: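 C. albicans CAI4 overnight YPD culture diluted in PBS (~2 × 10⁶ cells/mL) and exposed to a range of compound concentrations in 2% DMSO for 5 h at 37 °C, then CFU counted. Survival is the CFU ratio against the 2% DMSO control. MFC is the lowest concentration giving <0.1% survival.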

Candida albicans [2] = assay: Induction of reactive oxygen species production in Candida albicans assessed as corrected fluorescence value at 100 ug/mL after 3 hrs by fluorescence assay
Procedure, shortened: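 C. albicans grown overnight in YPD at 37 °C and resuspended in PBS. Cells mixed with a 100 µg/mL compound solution in 10% DMSO (DMSO alone as control) and held 1 h at 37 °C. 2',7'-dichlorofluorescin diacetate then added; fluorescence read after 3 h (ex 485/em 525 nm). A compound-plus-probe blank without cells was subtracted to give the corrected value.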

Candida albicans [3] = assay: Antifungal activity against Candida albicans assessed as fungus survival rate at 5 ug/mL in absence of ascorbic acid
Procedure, shortened: (§1)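 Overnight C. albicans YPD culture diluted in PBS (~2 × 10⁶ cells/mL) and treated with compound in 2% DMSO, with or without 80 mM ascorbic acid, for 5 h at 37 °C. CFU counted, and percentage survival taken against the 2% DMSO control.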

Candida albicans [4] = assay: Antifungal activity against Candida albicans assessed as fungus survival rate at 5 ug/mL in presence of ascorbic acid; procedure, shortened: as §1
Saccharomyces cerevisiae [5] = assay: Antifungal activity against wild type Saccharomyces cerevisiae BY4741 after 48 hrs by microtiter plate method; details: BY4741, 48 h
Procedure, shortened: (§2)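 Yeast deletion mutants grown in YPD in microtiter wells for 48 h at 30 °C. For the retest, 5 µL fivefold serial dilutions of stationary-phase cultures were spotted on YPD with or without compound, and growth was compared with BY4741 after 48 h at 30 °C.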

Saccharomyces cerevisiae [6] = assay: Antifungal activity against CUP5 gene knockout Saccharomyces cerevisiae mutant after 48 hrs by microtiter plate method; procedure, shortened: as §2
Saccharomyces cerevisiae [7] = assay: Antifungal activity against VPH2 gene knockout Saccharomyces cerevisiae mutant after 48 hrs by microtiter plate method; procedure, shortened: as §2
Saccharomyces cerevisiae [8] = assay: Antifungal activity against VMA7 gene knockout Saccharomyces cerevisiae mutant after 48 hrs by microtiter plate method; procedure, shortened: as §2
Saccharomyces cerevisiae [9] = assay: Antifungal activity against ADA2 gene knockout Saccharomyces cerevisiae mutant after 48 hrs by microtiter plate method; procedure, shortened: as §2
Saccharomyces cerevisiae [10] = assay: Antifungal activity against HTL1 gene knockout Saccharomyces cerevisiae mutant after 48 hrs by microtiter plate method; procedure, shortened: as §2
Saccharomyces cerevisiae [11] = assay: Antifungal activity against SPT7 gene knockout Saccharomyces cerevisiae mutant after 48 hrs by microtiter plate method; procedure, shortened: as §2
Saccharomyces cerevisiae [12] = assay: Antifungal activity against GET2 gene knockout Saccharomyces cerevisiae mutant after 48 hrs by microtiter plate method; procedure, shortened: as §2
Saccharomyces cerevisiae [13] = assay: Antifungal activity against YKL118W gene knockout Saccharomyces cerevisiae mutant after 48 hrs by microtiter plate method; procedure, shortened: as §2
Saccharomyces cerevisiae [14] = assay: Antifungal activity against REG1 gene knockout Saccharomyces cerevisiae mutant after 48 hrs by microtiter plate method; procedure, shortened: as §2
Saccharomyces cerevisiae [15] = assay: Antifungal activity against AMD1 gene knockout Saccharomyces cerevisiae mutant after 48 hrs by microtiter plate method; procedure, shortened: as §2
Saccharomyces cerevisiae [16] = assay: Ratio of MIC for wild type Saccharomyces cerevisiae BY4741 to MIC for VPS15 gene knockout Saccharomyces cerevisiae mutant
Saccharomyces cerevisiae [17] = assay: Ratio of MIC for wild type Saccharomyces cerevisiae BY4741 to MIC for CUP5 gene knockout Saccharomyces cerevisiae mutant
Saccharomyces cerevisiae [18] = assay: Ratio of MIC for wild type Saccharomyces cerevisiae BY4741 to MIC for VPH2 gene knockout Saccharomyces cerevisiae mutant
Saccharomyces cerevisiae [19] = assay: Ratio of MIC for wild type Saccharomyces cerevisiae BY4741 to MIC for VMA7 gene knockout Saccharomyces cerevisiae mutant
Saccharomyces cerevisiae [20] = assay: Ratio of MIC for wild type Saccharomyces cerevisiae BY4741 to MIC for ADA2 gene knockout Saccharomyces cerevisiae mutant
Saccharomyces cerevisiae [21] = assay: Ratio of MIC for wild type Saccharomyces cerevisiae BY4741 to MIC for HTL1 gene knockout Saccharomyces cerevisiae mutant
Saccharomyces cerevisiae [22] = assay: Ratio of MIC for wild type Saccharomyces cerevisiae BY4741 to MIC for SPT7 gene knockout Saccharomyces cerevisiae mutant
Saccharomyces cerevisiae [23] = assay: Ratio of MIC for wild type Saccharomyces cerevisiae BY4741 to MIC for GET2 gene knockout Saccharomyces cerevisiae mutant
Saccharomyces cerevisiae [24] = assay: Ratio of MIC for wild type Saccharomyces cerevisiae BY4741 to MIC for YKL118W gene knockout Saccharomyces cerevisiae mutant
Saccharomyces cerevisiae [25] = assay: Ratio of MIC for wild type Saccharomyces cerevisiae BY4741 to MIC for REG1 gene knockout Saccharomyces cerevisiae mutant
Saccharomyces cerevisiae [26] = assay: Ratio of MIC for wild type Saccharomyces cerevisiae BY4741 to MIC for AMD1 gene knockout Saccharomyces cerevisiae mutant
Saccharomyces cerevisiae [27] = assay: Antifungal activity against 3,5-dichloro-6-(chloromethyl)-1-phenylpyrazin-2(1H)-one-resistant Saccharomyces cerevisiae mutant after 48 hrs by microtiter plate method
Saccharomyces cerevisiae [28] = assay: Antifungal activity against VPS15 gene knockout Saccharomyces cerevisiae mutant after 48 hrs by microtiter plate method; procedure, shortened: as §2
Saccharomyces cerevisiae [29] = assay: Ratio of MIC for 3,5-dichloro-6-(chloromethyl)-1-phenylpyrazin-2(1H)-one-resistant Saccharomyces cerevisiae mutant to MIC for wild type Saccharomyces cerevisiae BY4741

**Q.** How did the MFC (Candida albicans [1]) turn out when `COc1ccc(Cn2cc(Cl)nc(Cl)c2=O)cc1` was run?
**A.** The MFC was 50 µg/mL (≈ 175 µM).

**Q.** How did the MFC (Candida albicans [1]) turn out when `COc1ccc(Cn2c(-c3ccc(OC)cc3)c(Cl)nc(Cl)c2=O)cc1` was run?
**A.** Its MFC is greater than 100 µg/mL.

**Q.** And the Activity (Candida albicans [2])?
**A.** The Activity was greater than 500.

**Q.** How did the MFC (Candida albicans [1]) turn out when `COc1ccc(-n2cc(Cl)nc(Cl)c2=O)cc1` was run?
**A.** The MFC was 10 µg/mL (≈ 36.9 µM).

**Q.** Which results are given for `O=c1c(Cl)nc(Cl)c(CCl)n1-c1ccccc1`?
**A.** MFC (Candida albicans [1]): 5 µg/mL (≈ 17.3 µM); Activity (Candida albicans [3]): 0.009%; Activity (Candida albicans [4]): 64%; MIC (Saccharomyces cerevisiae [5]): 2.5 µg/mL (≈ 8.63 µM); MIC (Saccharomyces cerevisiae [6]): 0.5 µg/mL (≈ 1.73 µM); MIC (Saccharomyces cerevisiae [7]): 0.5 µg/mL (≈ 1.73 µM); MIC (Saccharomyces cerevisiae [8]): 0.5 µg/mL (≈ 1.73 µM); MIC (Saccharomyces cerevisiae [9]): 0.5 µg/mL (≈ 1.73 µM); MIC (Saccharomyces cerevisiae [10]): 0.5 µg/mL (≈ 1.73 µM); MIC (Saccharomyces cerevisiae [11]): 0.5 µg/mL (≈ 1.73 µM); MIC (Saccharomyces cerevisiae [12]): 0.5 µg/mL (≈ 1.73 µM); MIC (Saccharomyces cerevisiae [13]): 0.5 µg/mL (≈ 1.73 µM); MIC (Saccharomyces cerevisiae [14]): 0.5 µg/mL (≈ 1.73 µM); MIC (Saccharomyces cerevisiae [15]): 0.5 µg/mL (≈ 1.73 µM); Ratio (Saccharomyces cerevisiae [16]): 5; Ratio (Saccharomyces cerevisiae [17]): 5; Ratio (Saccharomyces cerevisiae [18]): 5; Ratio (Saccharomyces cerevisiae [19]): 5; Ratio (Saccharomyces cerevisiae [20]): 5; Ratio (Saccharomyces cerevisiae [21]): 5; Ratio (Saccharomyces cerevisiae [22]): 5; Ratio (Saccharomyces cerevisiae [23]): 5; Ratio (Saccharomyces cerevisiae [24]): 5; Ratio (Saccharomyces cerevisiae [25]): 5; Ratio (Saccharomyces cerevisiae [26]): 5; MIC (Saccharomyces cerevisiae [27]): 12.5 µg/mL (≈ 43.2 µM); MIC (Saccharomyces cerevisiae [28]): 0.5 µg/mL (≈ 1.73 µM); Ratio (Saccharomyces cerevisiae [29]): 5

**Q.** `O=c1c(Cl)nc(Cl)cn1C1CCCCC1` was tested. Which MFC (Candida albicans [1]) did it give?
**A.** The MFC was greater than 100 µg/mL.

**Q.** What about the Activity (Candida albicans [2]) of the same compound?
**A.** Its Activity is greater than 500.

**Q.** `O=c1c(Cl)nc(Cl)cn1-c1ccccc1` was tested. Which MFC (Candida albicans [1]) did it give?
**A.** The MFC was 10 µg/mL (≈ 41.5 µM).

**Q.** Which results are given for `COCCn1c(-c2ccccc2)c(Cl)nc(Cl)c1=O`?
**A.** MFC (Candida albicans [1]): > 100 µg/mL; Activity (Candida albicans [2]): >500

**Q.** Which MFC (Candida albicans [1]) does the source give for `O=c1c(Cl)nc(Cl)cn1CC1CCCCC1` here?
**A.** Its MFC is 100 µg/mL (≈ 383 µM).

**Q.** How did the MFC (Candida albicans [1]) turn out when `COc1ccc(-c2c(Cl)nc(Cl)c(=O)n2-c2ccccc2)cc1` was run?
**A.** Its MFC is greater than 100 µg/mL.

**Q.** Which MFC (Candida albicans [1]) does the source give for `COC(=O)c1ccc(-c2c(Cl)nc(Cl)c(=O)n2-c2ccccc2)cc1` here?
**A.** Its MFC is greater than 100 µg/mL.

**Q.** `O=c1c(Cl)nc(Cl)cn1Cc1ccccc1` was tested. Which MFC (Candida albicans [1]) did it give?
**A.** The MFC was 50 µg/mL (≈ 196 µM).

**Q.** How did the MFC (Candida albicans [1]) turn out when `O=c1c(-c2ccccc2)nc(Cl)c(CCl)n1-c1ccccc1` was run?
**A.** Its MFC is greater than 100 µg/mL.

**Q.** And the Activity (Candida albicans [2])?
**A.** The Activity was greater than 500.

**Q.** Which MFC (Candida albicans [1]) does the source give for `O=c1c(Cl)nc(Cl)cn1CCc1ccccc1` here?
**A.** The MFC was 50 µg/mL (≈ 186 µM).

**Q.** How did the MFC (Candida albicans [1]) turn out when `COc1ccccc1Cn1c(Cc2ccccc2)c(Cl)nc(Cl)c1=O` was run?
**A.** Its MFC is greater than 100 µg/mL.

**Q.** With `Cc1c(Cl)nc(Cl)c(=O)n1-c1ccccc1` as the compound, how does the MFC (Candida albicans [1]) read?
**A.** Its MFC is greater than 100 µg/mL.

**Q.** How did the MFC (Candida albicans [1]) turn out when `Cc1ccccc1-c1c(Cl)nc(Cl)c(=O)n1-c1ccccc1` was run?
**A.** The MFC was greater than 100 µg/mL.

**Q.** And the Activity (Candida albicans [2])?
**A.** Its Activity is greater than 500.

**Q.** With `COc1ccc(Cn2c(C)c(Cl)nc(Cl)c2=O)cc1` as the compound, how does the MFC (Candida albicans [1]) read?
**A.** Its MFC is greater than 100 µg/mL.

**Q.** With `COc1cccc(-c2c(Cl)nc(Cl)c(=O)n2C)c1` as the compound, how does the MFC (Candida albicans [1]) read?
**A.** Its MFC is greater than 100 µg/mL.

**Q.** And the Activity (Candida albicans [2])?
**A.** The Activity was greater than 500.

**Q.** With `COc1nc(Cl)c(CCl)n(-c2ccccc2)c1=O` as the compound, how does the MFC (Candida albicans [1]) read?
**A.** Its MFC is greater than 100 µg/mL.

**Q.** And the Activity (Candida albicans [2])?
**A.** Its Activity is greater than 500.

**Q.** `Cc1c(Cl)nc(Cl)c(=O)n1Cc1ccccc1` was tested. Which MFC (Candida albicans [1]) did it give?
**A.** The MFC was greater than 100 µg/mL.

**Q.** And the Activity (Candida albicans [2])?
**A.** The Activity was greater than 500.

**Q.** `COc1ccccc1-c1c(Cl)nc(Cl)c(=O)n1-c1ccccc1` was tested. Which MFC (Candida albicans [1]) did it give?
**A.** The MFC was greater than 100 µg/mL.

**Q.** What about the Activity (Candida albicans [2]) of the same compound?
**A.** Its Activity is less than 100.

**Q.** `O=c1c(Cl)nc(Cl)c(CBr)n1-c1ccccc1` was tested. Which MFC (Candida albicans [1]) did it give?
**A.** The MFC was 5 µg/mL (≈ 15 µM).
